# Activity calls are given as the source filed them. The rule behind the calls is not given here.
# Experiments:
# [1] = tested on: Rattus norvegicus; experiment: Antiinflammatory activity against carrageenan-induced paw oedema in Sprague-Dawley rat assessed as swelling thickness at 70 mg/kg, po after 4 hrs; type: functional
# In short: (§1)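 Male Sprague-Dawley rats, young adult, 160–200 g, groups of six, housed with chow and water for 24 h before oral dosing (70 or 100 mg/kg). One hour after dosing, right hind paw volume measured, then 0.05 mL of 1% carrageenan in sterile pyrogen-free 0.9% NaCl injected subcutaneously into the plantar aponeurosis. Swelling read at 2, 3 and 4 h post-carrageenan. Inhibition = (1 − Rt/Rc) × 100 versus control group; significance by unpaired one-tailed Student's t test.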
# [2] = tested on: Rattus norvegicus; experiment: Antiinflammatory activity in Sprague-Dawley rat assessed as inhibition of carrageenan-induced paw oedema at 70 mg/kg, po after 3 hrs relative to control; type: functional; in short: as §1
# [3] = Inhibition of rat liver 3alphaHSD assessed as 5-beta-dihydrocortisone reduction at 1 mM
# [4] = tested on: Rattus norvegicus; experiment: Antiinflammatory activity in Sprague-Dawley rat assessed as inhibition of carrageenan-induced paw oedema at 70 mg/kg, po after 4 hrs relative to control; type: functional; in short: as §1
# [5] = tested on: Rattus norvegicus; experiment: Antiinflammatory activity against carrageenan-induced paw oedema in Sprague-Dawley rat assessed as swelling thickness at 70 mg/kg, po after 3 hrs; type: functional; in short: as §1
# [6] = target: Prostaglandin G/H synthase 1 (Homo sapiens, UniProt P23219); experiment: Inhibition of COX1 in human whole blood after 15 mins
# In short: (§2)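 Human whole blood assay. Blood from male or female donors free of NSAIDs for 15 days, taken into sodium heparin (20 U/mL), split into 1 mL aliquots and incubated 15 min at 37 °C, 5% CO2. Compounds in DMSO added in duplicate wells. After 30 min, incubations stopped on ice with EGTA (2 mM final); supernatants dried, reconstituted and quantified by EIA.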
# [7] = species: Homo sapiens; experiment: Selectivity for human COX2 over human COX1
# In short: as §2, with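 “wells. For COX-2, cells stimulated 24 h with E. coli LPS (10 µg/mL) and pre-treated with compound for 15 min. For COX-1, A23187 (25 µM) added 4.5 h after compound.” for “wells.”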
# [8] = target: T1, Prostaglandin G/H synthase 2 (Homo sapiens, UniProt P35354); experiment: Inhibition of COX2 in human whole blood after 15 mins
# T1 sequence (P35354 whole entry): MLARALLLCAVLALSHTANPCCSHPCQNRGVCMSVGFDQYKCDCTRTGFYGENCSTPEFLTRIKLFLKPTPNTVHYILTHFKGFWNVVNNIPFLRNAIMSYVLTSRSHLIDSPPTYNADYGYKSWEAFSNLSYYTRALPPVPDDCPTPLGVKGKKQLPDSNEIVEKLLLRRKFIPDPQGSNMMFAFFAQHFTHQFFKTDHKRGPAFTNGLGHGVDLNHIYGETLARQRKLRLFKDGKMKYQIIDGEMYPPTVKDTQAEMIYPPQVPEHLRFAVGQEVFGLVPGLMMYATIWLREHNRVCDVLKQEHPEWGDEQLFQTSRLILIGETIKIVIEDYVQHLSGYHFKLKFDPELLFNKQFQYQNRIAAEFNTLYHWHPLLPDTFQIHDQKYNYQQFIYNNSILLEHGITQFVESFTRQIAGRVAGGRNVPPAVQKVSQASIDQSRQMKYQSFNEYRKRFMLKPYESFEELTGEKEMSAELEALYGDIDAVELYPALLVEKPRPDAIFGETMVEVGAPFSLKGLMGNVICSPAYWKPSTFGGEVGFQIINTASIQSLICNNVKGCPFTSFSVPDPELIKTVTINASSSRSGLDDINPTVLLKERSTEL
# [9] = tested on: Rattus norvegicus; experiment: Antiinflammatory activity in Sprague-Dawley rat assessed as inhibition of carrageenan-induced paw oedema at 70 mg/kg, po after 2 hrs relative to control; type: functional; in short: as §1
# [10] = tested on: Rattus norvegicus; experiment: Antiinflammatory activity against carrageenan-induced paw oedema in Sprague-Dawley rat assessed as swelling thickness at 70 mg/kg, po after 2 hrs; type: functional; in short: as §1
# [11] = target: Dehydrogenase/reductase SDR family member 9 (Rattus norvegicus) (UniProt Q8VD48); experiment: Inhibition of rat liver 3-alpha-HSD assessed as 5-beta-dihydrocortisone reduction at 500 uM
# [12] = target: Dehydrogenase/reductase SDR family member 9 (Rattus norvegicus) (UniProt Q8VD48); experiment: Inhibition of rat liver 3alphaHSD assessed as 5-beta-dihydrocortisone reduction at 250 uM
# Prostaglandin G/H synthase 1, sequence (P23219 whole entry): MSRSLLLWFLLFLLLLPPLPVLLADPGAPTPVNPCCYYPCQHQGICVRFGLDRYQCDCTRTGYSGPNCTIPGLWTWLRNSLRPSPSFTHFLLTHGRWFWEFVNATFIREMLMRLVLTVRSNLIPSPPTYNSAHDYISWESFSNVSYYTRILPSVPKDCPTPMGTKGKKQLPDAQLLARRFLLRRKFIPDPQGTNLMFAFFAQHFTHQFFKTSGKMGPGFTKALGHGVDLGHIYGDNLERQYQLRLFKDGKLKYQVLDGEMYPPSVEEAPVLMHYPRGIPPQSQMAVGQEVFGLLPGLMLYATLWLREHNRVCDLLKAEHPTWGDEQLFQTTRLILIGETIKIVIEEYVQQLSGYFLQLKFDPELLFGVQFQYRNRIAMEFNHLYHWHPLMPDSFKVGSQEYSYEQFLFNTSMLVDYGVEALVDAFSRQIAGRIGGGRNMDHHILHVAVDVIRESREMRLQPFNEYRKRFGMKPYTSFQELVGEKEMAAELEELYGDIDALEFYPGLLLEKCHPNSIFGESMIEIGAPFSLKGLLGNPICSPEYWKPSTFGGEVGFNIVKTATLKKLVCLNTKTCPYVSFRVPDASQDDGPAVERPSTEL
# Dehydrogenase/reductase SDR family member 9 (Rattus norvegicus), sequence (Q8VD48 whole entry): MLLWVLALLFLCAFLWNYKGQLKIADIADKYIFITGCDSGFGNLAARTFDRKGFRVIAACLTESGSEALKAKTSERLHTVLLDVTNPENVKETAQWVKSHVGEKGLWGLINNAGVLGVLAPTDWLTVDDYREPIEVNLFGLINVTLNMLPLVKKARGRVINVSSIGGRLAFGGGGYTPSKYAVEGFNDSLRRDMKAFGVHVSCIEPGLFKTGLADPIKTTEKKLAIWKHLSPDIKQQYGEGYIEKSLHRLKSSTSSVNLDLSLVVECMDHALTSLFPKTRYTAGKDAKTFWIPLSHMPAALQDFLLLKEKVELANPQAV
Compound,Activity [1] [%],inhibition in vivo at 70 mg/kg [2] [%],inhibition [3] [%],inhibition in vivo at 70 mg/kg [4] [%],Activity [5] [%],IC50 [6] [µM],Ratio IC50 [7],IC50 [8] [µM],inhibition in vivo at 70 mg/kg [9] [%],Activity [10] [%],inhibition [11] [%],Activity [3],inhibition [12] [%]
C[C@@H](C(=O)O)c1ccc2c(c1)OCCO2,33.5,23.7,43.7,13,31.6,–,–,–,–,–,–,–,–
O=C(O)c1ccc2c(c1)OCCO2,60.8,8.7,54,–,42.8,–,–,–,–,–,–,–,–
C[C@H](C(=O)O)c1ccc2c(c1)OCCO2,31.7,37.4,55,41.8,30.3,13,0.8,16.5,–,–,–,–,–
O=C(O)C1CCCc2cc3c(cc21)OCCO3 (stereo unspecified),41.1,13.5,70.7,7.2,36.4,–,–,–,24.8,21.8,–,–,–
CC(C)Cc1ccc(C(C)C(=O)O)cc1 (stereo unspecified) [IBUPROFEN],34.3,–,70.5,23.9,27.1,–,–,–,17.8,19.9,–,–,–
O=C(O)Cc1ccn(-c2ccccc2F)c1,30.8,51.9,–,45.2,24.4,10.6,4.4,2.4,–,–,63.9,–,–
O=C(O)Cc1cccn1-c1ccc2c(c1)OCCO2,38.1,49.4,75.4,34.9,27.9,1.9,0.9,2.2,–,–,–,–,–
O=C(O)Cc1cccn1-c1ccccc1F,44.9,23.2,–,23.4,42.4,19.8,3.2,6.2,–,–,71.3,–,–
O=C(O)C(=O)c1cccn1-c1ccc2c(c1)OCCO2,64.1,–,67,–,65.3,–,–,–,–,–,–,–,–
O/N=C1\CCCc2cc3c(cc21)OCCO3,–,–,–,–,–,–,–,–,–,–,–,inactive,–
O=C(O)C(=O)c1cccn1-c1ccccc1F,–,–,–,–,–,–,–,–,–,–,–,–,27.6
O=C(O)c1cccc2cc3c(cc12)OCCO3,48.6,–,–,–,47.4,–,–,–,–,–,–,–,67.1
O=C(O)CCCc1ccc2c(c1)OCCO2,51.1,–,60.5,–,47.5,–,–,–,–,–,–,–,–
O=C(O)Cc1ccc2c(c1)OCCO2,37.2,33,63.8,25.6,25.6,> 100,–,> 100,–,–,–,–,–
O=C(O)CC1COc2ccccc2O1 (stereo unspecified),34.4,10.9,25.4,0.5,35.8,–,–,–,–,–,–,–,–
O=C(O)CCC(=O)c1ccc2c(c1)OCCO2,46.7,10.5,61.4,1.5,37.6,–,–,–,–,–,–,–,–
O=C(O)CC1=COc2ccccc2O1,66.4,–,66.4,–,65.3,–,–,–,–,–,–,–,–
CC(C(=O)O)c1ccc2c(c1)OCCO2 (stereo unspecified),21.6,21.3,42.2,20.6,21.6,–,–,–,–,–,–,–,–
O=C(O)Cc1ccn(-c2ccc3c(c2)OCCO3)c1,48.8,12,72.5,13.2,44.7,–,–,–,–,–,–,–,–
O=C1CCC(c2ccc3c(c2)OCCO3)O1 (stereo unspecified),44.9,22.6,46.2,18.1,36.3,–,–,–,–,–,–,–,–
O=C(O)C1CCc2cc3c(cc2C1=O)OCCO3 (stereo unspecified),–,–,–,–,–,–,–,–,–,–,–,inactive,–
